We go through three molecules from ChEMBL document CHEMBL1145129, “Design, synthesis, and anticancer properties of 4,4'-dihydroxybenzophenone-2,4-dinitrophenylhydrazone and analogues” (J Med Chem, 2003).

The species entered for assay [1] is Homo sapiens. As to the kind of experiment: In vitro cytotoxicity in Human ovary tumor cells; (3+/-3, 4.2+/-4). The settings on record: Female gonad. The assay is classed as functional.
Assay [2] deals with breast cancer cells (Homo sapiens). As to the kind of experiment: In vitro cytotoxicity in estrogen receptor and progesterone receptor positive Human breast tumor cells; (2.5+/-0.9, 0.5+/-1).
A short description of assay [3]: In vitro cytotoxicity in B 16 F10 cell line. The settings on record: Mus musculus, B16-F10.
Assay [4] can be described thus: In vitro cytotoxicity in FDCP-1 cell line. The settings on record: Mus musculus, FDC-P1.
Assay [5] is described as follows: In vitro cytotoxicity in estrogen receptor negative progesterone receptor positive Human breast tumor cells; (3+/-2, 0.4+/-0.1). The assay is classed as functional, cell-based.
Assay [6] can be described thus: In vitro cytotoxicity in KM 12 SM cell line. The assay is classed as functional. The settings on record: Homo sapiens, KM12. The procedure, abridged:
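Established lines kept in RPMI-1640 with 10% fetal calf serum and penicillin/streptomycin at 36 °C, 10% CO₂. Cells seeded at 2000–3000 cells/well, hydrazones added at several concentrations after 18 h, and exposed a further 36 h. Viable cells read by MTT absorbance at 570 nm; cytostasis (%) = (1 − A/B)×100 against untreated control.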

Assay [7] is filed under the species Homo sapiens. The experiment in a line: In vitro cytotoxicity in Human lung tumor cells; (5+/-5, 6+/-5). The assay is classed as functional.
Assay [8] can be described thus: In vitro cytotoxicity in estrogen receptor positive progesterone receptor negative Human breast tumor cells; (>5, 0.5). The assay is classed as functional, cell-based.
Assay [9] has as its system Colon carcinoma cell. The experiment in a line: In vitro cytotoxicity in Human colon tumor cells; (>12+/-4, >12+/-5). The assay is classed as functional, cell-based.
Assay [10] can be described thus: In vitro cytotoxicity in estrogen receptor and progesterone receptor negative Human breast tumor cells; (5+/-2, 0.2+/-0.3). The assay is classed as functional, cell-based.
Assay [11] can be described thus: In vitro cytotoxicity in SN 12 PM6 cell line. The assay is classed as functional, cell-based. The settings on record: Homo sapiens. The method, boiled down: (§1)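 Established tumor lines kept in RPMI-1640 with 10% fetal calf serum and penicillin/streptomycin at 36 °C, 10% CO₂. Seeded 2000–3000 cells/well; hydrazone-containing medium added after 18 h, then 36 h further culture. Viable cells read by MTT absorbance at 570 nm; cytostasis (%) = (1 − A_treated/A_control) × 100.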

For another assay, the system named is MDA-MB-435. The experiment in a line: In vitro cytotoxicity in MDA-MB-435 cell line. The assay is classed as functional, cell-based. The settings on record: Homo sapiens. The procedure, abridged:
as §1

In assay [12] the test system is Melanoma tumor cell line. The experiment in a line: In vitro cytotoxicity in Human melanoma tumor cells; (5+/-4, >10). The assay is classed as functional, cell-based.
For assay [13], the system named is Colon carcinoma cell. As to the kind of experiment: In vitro cytotoxicity was tested in human colon tumor cells. The assay is classed as functional, cell-based. The procedure, abridged:
(§2)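 Fresh surgical human tumor specimens minced to ≤0.1 mm fragments in RPMI-1640 with 10% FBS, streptomycin and penicillin (10⁶–10⁸ cells/mL), explanted into slide flasks. Exposed 24 h at 37 °C, 5% CO₂, to test agent 0.1–20 μg/mL (≥5 doses over 3 logs), in duplicate. Washed, recultured 7–14 days, fixed, HPF cell counts vs control; IC50 (SD) from percent growth.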

Assay [14] in a line: In vitro cytotoxicity in K 1735 M2 cell line. The assay is classed as functional.
A short description of assay [15]: In vitro cytotoxicity in KM 12L4 cell line. The assay is classed as functional, cell-based. The settings on record: Homo sapiens. The method, boiled down:
as §1

The nature of assay [16]: In vitro cytotoxicity in Human breast tumor cells. The assay is classed as functional, cell-based. The procedure, abridged:
as §2

Assay [17] concerns Melanoma tumor cell line. As to the kind of experiment: In vitro cytotoxicity against Human melanoma tumor cells; Not available. The assay is classed as functional, cell-based. The procedure, abridged:
as §2

Assay [18] is described as follows: In vitro cytotoxicity in MDA-MB-435/lung met cell line. The assay is classed as functional. Particulars: Homo sapiens; call rule not given here. The method, boiled down: as §1
Assay [19] can be described thus: In vitro cytotoxicity in KM 12 C cell line. The assay is classed as functional. Particulars: Homo sapiens, KM12C. The method, boiled down:
as §1

Assay [20] is filed under the species Homo sapiens. As to the kind of experiment: In vitro cytotoxicity against Human lung tumor cells. The assay is classed as functional. The method, boiled down:
as §2

The species named for assay [21] is Homo sapiens. As to the kind of experiment: In vitro cytotoxicity against Human lung tumor cells; Not available. The assay is classed as functional. The procedure, abridged: as §2

Converted amounts (≈) assume the structure as drawn.

As usually defined, the IC50 is the midpoint of a concentration-inhibition curve. Take `O=[N+]([O-])c1ccc(NN=C(c2ccc(O)cc2)c2ccc(O)cc2)c([N+](=O)[O-])c1` [SIVIFENE]: the IC50 in the assay listed under Homo sapiens [1] was 12.3 µg/mL (≈ 31.2 µM); in [2] it was 3.5 µg/mL (≈ 8.88 µM); in [3], 1 µg/mL (≈ 2.54 µM); in [4], 9.1 µg/mL (≈ 23.1 µM); in assay [5], over 10 µg/mL; in assay [6], 5.4 µg/mL (≈ 13.7 µM). In addition, the IC50 was 4.9 µg/mL (≈ 12.4 µM) in the assay listed under Homo sapiens [7]; over 10 µg/mL in assay [8]; 15.2 µg/mL (≈ 38.5 µM) in the assay with Colon carcinoma cell [9]; 12.6 µg/mL (≈ 32 µM) in [10]; 4 µg/mL (≈ 10.1 µM) in [11]; 2.1 µg/mL (≈ 5.33 µM) in the assay on MDA-MB-435. For the same molecule, inhibition with Melanoma tumor cell line [12] was half-maximal at 7 µg/mL (≈ 17.8 µM) (IC50).

For the molecule `O=[N+]([O-])c1ccc(/N=N/c2c3cccc(O)c3c(O)c3c(O)cccc23)c([N+](=O)[O-])c1`, the IC50 is 0.03 µg/mL (≈ 0.0714 µM) in the assay with Colon carcinoma cell [13]; 0.02 µg/mL (≈ 0.0476 µM) in [14]; 0.02 µg/mL (≈ 0.0476 µM) in assay [15]; 0.03 µg/mL (≈ 0.0714 µM) in assay [16]; 0.05 µg/mL (≈ 0.119 µM) in assay [6]; “Not Active” in the assay with Melanoma tumor cell line [17]. The IC50 is 0.03 µg/mL (≈ 0.0714 µM) in assay [18]; 0.03 µg/mL (≈ 0.0714 µM) in assay [19]; 0.03 µg/mL (≈ 0.0714 µM) in assay [11]; 0.12 µg/mL (≈ 0.285 µM) in the assay filed under Homo sapiens [20]; 0.02 µg/mL (≈ 0.0476 µM) in the assay on MDA-MB-435.

`COc1ccc2c(=NNc3ccc([N+](=O)[O-])cc3[N+](=O)[O-])c3ccc(OC)cc3oc2c1`: the IC50 in [14] was 0.64 µg/mL (≈ 1.47 µM); in [15], 1.57 µg/mL (≈ 3.6 µM); in assay [3], 0.44 µg/mL (≈ 1.01 µM); in assay [4] it was 0.95 µg/mL (≈ 2.18 µM); in [16], over 5 µg/mL; in the assay filed under Homo sapiens [21], “Not Active”. The IC50 entry was “Not Active” in the assay on Melanoma tumor cell line [17], 0.62 µg/mL (≈ 1.42 µM) in [11] and 0.41 µg/mL (≈ 0.94 µM) in the assay with MDA-MB-435.
